Data from ChEMBL document CHEMBL3745639, “Structure-activity relationships for lipoprotein lipase agonists that lower plasma triglycerides in vivo” (Eur J Med Chem, 2015).
Activity calls are given as the source filed them. Unless noted, the calls are words filed in the database; no cut-off is given here.

Assays:
[1] = target: T1, Lipoprotein lipase (Bos taurus) (UniProt P11151); experiment: Induction of bovine LPL stabilization using intralipid as substrate at 12.5 uM preincubated for 10 mins with human recombinant ANGPTL4 followed by substrate addition measured after 45 mins relative to control
T1 sequence (whole entry): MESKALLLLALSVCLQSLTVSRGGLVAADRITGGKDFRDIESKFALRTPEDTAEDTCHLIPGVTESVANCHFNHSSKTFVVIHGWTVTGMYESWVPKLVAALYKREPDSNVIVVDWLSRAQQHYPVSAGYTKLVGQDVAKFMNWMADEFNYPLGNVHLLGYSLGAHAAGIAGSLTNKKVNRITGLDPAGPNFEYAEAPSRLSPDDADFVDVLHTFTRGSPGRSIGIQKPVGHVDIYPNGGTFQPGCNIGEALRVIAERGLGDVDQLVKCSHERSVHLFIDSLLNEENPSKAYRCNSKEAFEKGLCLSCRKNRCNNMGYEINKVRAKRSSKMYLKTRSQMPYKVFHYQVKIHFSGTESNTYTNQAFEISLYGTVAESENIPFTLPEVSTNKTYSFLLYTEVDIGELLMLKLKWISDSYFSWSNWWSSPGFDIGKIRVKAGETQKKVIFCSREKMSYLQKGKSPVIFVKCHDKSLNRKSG
Outline: (§1)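 Compound in DMSO in buffer (50 mM potassium phosphate pH 7.4, 0.15 M NaCl, 0.01% Triton X-100), with human ANGPTL4 N-terminal fragment (aa 26-184, 75 nM final) and bovine LPL (15 nM final). Preincubated 10 min at 25 °C with shaking. Stopped after 45 min with 2.5% Triton X-100, and NEFA measured enzymatically. Activity normalised between DMSO+LPL+ANGPTL4 (0%) and DMSO+LPL (100%).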

[2] = target: T1, Lipoprotein lipase (Bos taurus); experiment: Induction of bovine LPL stabilization using intralipid as substrate at 6.25 uM preincubated for 10 mins with human recombinant ANGPTL4 followed by substrate addition measured after 45 mins relative to control; outline: as §1
[3] = target: T1, Lipoprotein lipase (Bos taurus); experiment: Induction of bovine LPL stabilization using intralipid as substrate at 25 uM preincubated for 10 mins with human recombinant ANGPTL4 followed by substrate addition measured after 45 mins relative to control; outline: as §1
[4] = target: T1, Lipoprotein lipase (Bos taurus); experiment: Induction of bovine LPL stabilization using intralipid as substrate at 3.12 uM preincubated for 10 mins with human recombinant ANGPTL4 followed by substrate addition measured after 45 mins relative to control; outline: as §1

O=C(O)c1ccc2c(c1)C(=O)N(c1ccc(N3CCCCC3)c(C(=O)Nc3ccccc3-c3ccccc3)c1)C2=O gave an Activity [1] of 63.3%, an Activity [2] of 60.1% and an Activity [3] of 68.5%. For the same molecule, the Activity [4] was “inactive”.
CCc1ccc(NC(=O)c2cc(N3C(=O)c4ccc(C(=O)O)cc4C3=O)ccc2N2CCCCC2)cc1 showed an Activity [1] of 36.5%, an Activity [2] of 32.4% and an Activity [3] of 47%. The Activity [4] was “inactive”.
For Cc1ccc(NC(=O)c2cc(N3C(=O)c4cccc(C(=O)O)c4C3=O)ccc2N2CCCCC2)cc1, the Activity [1] was “inactive”, the Activity [2] was “inactive” and the Activity [3] was “inactive”. For the same molecule, the Activity [4] was “inactive”.
O=C(O)c1ccc2c(c1)C(=O)N(c1ccc(Cl)c(C(=O)NCc3cccnc3)c1)C2=O was tested, and the Activity [1] was “inactive”, the Activity [2] was “inactive” and the Activity [3] was “inactive”. The Activity [4] was “inactive”.
For CCN(CC)c1ccc(N2C(=O)c3ccc(C(=O)O)cc3C2=O)cc1C(=O)Nc1ccc(C)cc1, the Activity [1] was “inactive”, the Activity [2] was “inactive” and the Activity [3] was 49.5%. The Activity [4] was “inactive”.
Cc1ccc(NC(=O)c2cc(N3C(=O)c4ccc(C(N)=O)cc4C3=O)ccc2N2CCCCC2)cc1 was tested, and the Activity [1] was “inactive”, the Activity [2] was “inactive” and the Activity [3] was 3.5%. The Activity [4] was “inactive”.
O=C(O)c1ccc2c(c1)C(=O)N(c1ccc(N3CCCCC3)c(C(=O)NCc3ccccc3)c1)C2=O was tested, and the Activity [1] was “inactive”, the Activity [2] was “inactive” and the Activity [3] was “inactive”. For the same molecule, the Activity [4] was “inactive”.
Cc1ccc(NC(=O)c2cc(Nc3ccc(C)cc3)cc(N3C(=O)c4ccc(C(=O)O)cc4C3=O)c2)cc1 gave an Activity [1] of 7%, an Activity [2] of 5% and an Activity [3] of 24.6%. For the same molecule, the Activity [4] was “inactive”.
O=C(O)c1ccc2c(c1)C(=O)N(c1ccccc1)C2=O was tested, and the Activity [1] was “inactive”, the Activity [2] was “inactive” and the Activity [3] was “inactive”. For the same molecule, the Activity [4] was “inactive”.
CCCCCCCCCCNc1ccc(N2C(=O)c3ccc(C(=O)O)cc3C2=O)cc1C(=O)Nc1ccc(C)cc1 was tested, and the Activity [1] was 10%, the Activity [2] was 5.9% and the Activity [3] was 19.2%. For the same molecule, the Activity [4] was 13.6%.
With O=C1c2ccccc2C(=O)N1c1ccccc1 the Activity [1] was “inactive”, the Activity [2] was “inactive” and the Activity [3] was “inactive”. For the same molecule, the Activity [4] was “inactive”.
For Cc1ccc(NC(=O)c2cc(N3CCCCC3)ccc2N2C(=O)c3ccc(C(=O)O)cc3C2=O)cc1, the Activity [1] was 55.1%, the Activity [2] was “inactive” and the Activity [3] was 36.3%. For the same molecule, the Activity [4] was “inactive”.
Cc1ccc(NC(=O)c2cc(N3C(=O)c4ccccc4C3=O)ccc2N2CCCCC2)cc1 was tested, and the Activity [1] was “inactive”, the Activity [2] was “inactive” and the Activity [3] was “inactive”. For the same molecule, the Activity [4] was “inactive”.
In the case of Cc1ccc(NC(=O)c2cc(N3C(=O)c4ccc(C(=O)O)cc4C3=O)ccc2N2CCOCC2)cc1, the Activity [1] is reported as “inactive”, the Activity [2] is reported as “inactive” and the Activity [3] is reported as “inactive”. For the same molecule, the Activity [4] was “inactive”.
For COCCOCCOc1ccc(N2C(=O)c3ccc(C(=O)O)cc3C2=O)cc1C(=O)Nc1ccc(C)cc1, the Activity [1] was “inactive”, the Activity [2] was “inactive” and the Activity [3] was “inactive”. For the same molecule, the Activity [4] was “inactive”.
With COC(=O)c1ccc2c(c1)C(=O)N(c1ccc(N3CCCCC3)c(C(=O)Nc3ccc(C)cc3)c1)C2=O the Activity [1] was “inactive”, the Activity [2] was “inactive” and the Activity [3] was “inactive”. For the same molecule, the Activity [4] was “inactive”.
Cc1cccc(NC(=O)c2cc(N3C(=O)c4ccc(C(=O)O)cc4C3=O)ccc2N2CCCCC2)c1 was tested, and the Activity [1] was 38.6%, the Activity [2] was “inactive” and the Activity [3] was 56.6%. For the same molecule, the Activity [4] was “inactive”.
In the case of Cc1ccc(NC(=O)c2ccc(N3CCCCC3)cc2N2C(=O)c3ccc(C(=O)O)cc3C2=O)cc1, the Activity [1] is reported as “inactive”, the Activity [2] is reported as “inactive” and the Activity [3] is reported as 96.7%. For the same molecule, the Activity [4] was “inactive”.
O=C(O)c1ccc2c(c1)C(=O)N(c1ccc(N3CCCCC3)c(C(=O)Nc3ccc(C(F)(F)F)cc3)c1)C2=O was tested, and the Activity [1] was 54.6%, the Activity [2] was “inactive” and the Activity [3] was 81.6%. For the same molecule, the Activity [4] was “inactive”.
